From ChEMBL document CHEMBL3045743, “Synthesis and herbicidal activity of isoindoline-1,3-dione substituted benzoxazinone derivatives containing a carboxylic ester group” (J Agric Food Chem, 2009)

Experiments:
Oryza sativa = experiment: Phytotoxicity against Oryza sativa (rice) assessed as growth inhibition at 7.5 to 60 g.a.i/ha post-emergent application measured after 15 days by greenhouse crop selectivity assay; type: organism-based, L.; conditions: in vivo, other, 360 h
Procedure, shortened: (§1)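 Postemergence crop selectivity test on pot-grown plants in a greenhouse, in clay soil (pH 6.5, 1.7% organic matter, CEC 12.9 cmol/kg). Stock was diluted with water and sprayed at 60, 30, 15 or 7.5 g a.i./ha, in triplicate. Growth inhibition was rated visually against untreated controls after 15 days and given as the triplicate mean percentage.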

[1] = test system: Brassica rapa subsp. oleifera; experiment: Phytotoxicity against Brassica rapa subsp. oleifera assessed as growth inhibition at 300 g.a.i/ha pre-emergent application measured after 15 days by greenhouse crop selectivity assay; type: functional; conditions: pre-emergence, 360 h, read-out: GI
Procedure, shortened: (§2)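 Pot-grown crop in greenhouse clay soil (pH 6.5, 1.7% organic matter, 37.5% clay, CEC 12.9 cmol/kg). Stock diluted with water and applied pre-emergence at 300, 150, 75 or 37.5 g a.i./ha. Cultivated 15 days, then phytotoxicity scored visually as % growth inhibition versus untreated controls. Triplicate treatments, averaged.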

Arachis hypogaea = experiment: Phytotoxicity against Arachis hypogaea (peanut) assessed as growth inhibition at 7.5 to 60 g.a.i/ha post-emergent application measured after 15 days by greenhouse crop selectivity assay; type: organism-based; conditions: in vivo, other, 360 h; procedure, shortened: as §1
Triticum aestivum = experiment: Phytotoxicity against Triticum aestivum (wheat) assessed as growth inhibition at 37.5 g.a.i/ha pre-emergent application measured after 15 days by greenhouse crop selectivity assay; type: organism-based; conditions: in vivo, other, 360 h
Procedure, shortened: (§3)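 Pre-emergence greenhouse crop selectivity test on pot-grown plants in clay soil (pH 6.5, 1.7% organic matter, 37.5% clay, CEC 12.9 cmol/kg). Stock solutions were diluted with water and applied at 300, 150, 75 or 37.5 g a.i./ha, in triplicate. After 15 days, phytotoxicity was scored visually against untreated controls as % crop growth inhibition, averaged over the triplicates.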

Amaranthus spinosus = experiment: Pre-emergence herbicidal activity against Amaranthus spinosus assessed as growth inhibition at 15 g.a.i./ha applied 24 hr after seeds were sown measured after 15 days; type: functional; conditions: read-out: GI
Procedure, shortened: (§4)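 Weeds sown 5 mm deep in pots of greenhouse clay soil (pH 6.5, 37.5% clay, CEC 12.9 cmol/kg) and grown at 22-25 °C. Water-diluted formulation was applied pre-emergence 24 h after sowing. Untreated and DMF solvent controls were included. Growth inhibition was visually rated in % against untreated controls after 15 days, as the mean of triplicates.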

Abutilon theophrasti = experiment: Post-emergence herbicidal activity against Abutilon theophrasti (velvetleaf) assessed as growth inhibition at 7.5 g.a.i./ha applied at two-leaf stage measured after 15 days; type: functional; conditions: 360 h, read-out: GI
Procedure, shortened: (§5)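 Pot-grown weeds sown 5 mm deep in greenhouse clay soil (pH 6.5, 1.7% organic matter, CEC 12.9 cmol/kg) at 22-25 °C. Stock diluted with water and sprayed post-emergence: dicots at 2-leaf stage, monocots at 1-leaf stage. Untreated and DMF solvent controls were included. % growth inhibition was scored visually versus untreated controls after 15 days. Triplicates averaged.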

Amaranthus [2] = experiment: Post-emergence herbicidal activity against Amaranthus ascendens assessed as growth inhibition at 75 g.a.i./ha applied at two-leaf stage measured after 15 days; type: functional; conditions: 360 h, read-out: GI; procedure, shortened: as §5
[3] = Phytotoxicity against Oryza sativa (rice) assessed as growth inhibition at 150 g.a.i/ha pre-emergent application measured after 15 days by greenhouse crop selectivity assay; type: organism-based, L.; conditions: in vivo, read-out: GI; procedure, shortened: as §3
Setaria viridis = experiment: Post-emergence herbicidal activity against Setaria viridis (green foxtail) assessed as growth inhibition at 75 g.a.i./ha applied at one-leaf stage measured after 15 days; type: functional; conditions: 360 h, read-out: GI; procedure, shortened: as §5
Digitaria sanguinalis [4] = experiment: Post-emergence herbicidal activity against Digitaria sanguinalis (hairy crabgrass) assessed as growth inhibition at 75 g.a.i./ha applied at one-leaf stage measured after 15 days; type: functional; conditions: 360 h, read-out: GI; procedure, shortened: as §5
[5] = Phytotoxicity against Oryza sativa (rice) assessed as growth inhibition at 75 g.a.i/ha pre-emergent application measured after 15 days by greenhouse crop selectivity assay; type: organism-based, L.; conditions: in vivo, 75 g.a.i/ha, read-out: GI; procedure, shortened: as §3
Glycine max [6] = experiment: Phytotoxicity against Glycine max (soybean) assessed as growth inhibition at 7.5 to 60 g.a.i/ha post-emergent application measured after 15 days by greenhouse crop selectivity assay; type: organism-based; conditions: in vivo, other, 360 h; procedure, shortened: as §1
Echinochloa crus-galli [7] = experiment: Pre-emergence herbicidal activity against Echinochloa crus-galli (barnyard grass) assessed as growth inhibition at 75 g.a.i./ha applied 24 hr after seeds were sown measured after 15 days; type: functional; conditions: read-out: GI; procedure, shortened: as §4
Glycine max [8] = experiment: Phytotoxicity against Glycine max (soybean) assessed as growth inhibition at 75 g.a.i/ha pre-emergent application measured after 15 days by greenhouse crop selectivity assay; type: organism-based; conditions: in vivo, other, 360 h; procedure, shortened: as §3
Echinochloa crus-galli [9] = experiment: Post-emergence herbicidal activity against Echinochloa crus-galli (barnyard grass) assessed as growth inhibition at 37.5 g.a.i./ha applied at one-leaf stage measured after 15 days; type: functional; conditions: 360 h, read-out: GI; procedure, shortened: as §5
[10] = test system: Brassica rapa subsp. oleifera; experiment: Phytotoxicity against Brassica rapa subsp. oleifera assessed as growth inhibition at 75 g.a.i/ha pre-emergent application measured after 15 days by greenhouse crop selectivity assay; type: functional; conditions: pre-emergence, 360 h, read-out: GI; procedure, shortened: as §2
Digitaria sanguinalis [11] = experiment: Pre-emergence herbicidal activity against Digitaria sanguinalis (hairy crabgrass) assessed as growth inhibition at 7.5 g.a.i./ha applied 24 hr after seeds were sown measured after 15 days; type: functional; conditions: read-out: GI; procedure, shortened: as §4
Chenopodium album [12] = experiment: Pre-emergence herbicidal activity against Chenopodium album assessed as growth inhibition at 75 g.a.i./ha applied 24 hr after seeds were sown measured after 15 days; type: functional; conditions: read-out: GI; procedure, shortened: as §4
Zea mays [13] = experiment: Phytotoxicity against Zea mays (maize) assessed as growth inhibition at 75 g.a.i/ha pre-emergent application measured after 15 days by greenhouse crop selectivity assay; type: organism-based; conditions: in vivo, other, 360 h; procedure, shortened: as §3
Chenopodium album [14] = experiment: Pre-emergence herbicidal activity against Chenopodium album assessed as growth inhibition at 15 g.a.i./ha applied 24 hr after seeds were sown measured after 15 days; type: functional; conditions: read-out: GI; procedure, shortened: as §4
Glycine max [15] = experiment: Phytotoxicity against Glycine max (soybean) assessed as growth inhibition at 37.5 g.a.i/ha pre-emergent application measured after 15 days by greenhouse crop selectivity assay; type: organism-based; conditions: in vivo, other, 360 h; procedure, shortened: as §3
Digitaria sanguinalis [16] = experiment: Pre-emergence herbicidal activity against Digitaria sanguinalis (hairy crabgrass) assessed as growth inhibition at 75 g.a.i./ha applied 24 hr after seeds were sown measured after 15 days; type: functional; conditions: read-out: GI; procedure, shortened: as §4
Digitaria sanguinalis [17] = experiment: Pre-emergence herbicidal activity against Digitaria sanguinalis (hairy crabgrass) assessed as growth inhibition at 15 g.a.i./ha applied 24 hr after seeds were sown measured after 15 days; type: functional; conditions: read-out: GI; procedure, shortened: as §4
Zea mays [18] = experiment: Phytotoxicity against Zea mays (maize) assessed as growth inhibition at 7.5 to 60 g.a.i/ha post-emergent application measured after 15 days by greenhouse crop selectivity assay; type: organism-based; conditions: in vivo, other, 360 h; procedure, shortened: as §1
[19] = test system: Brassica rapa subsp. oleifera; experiment: Phytotoxicity against Brassica rapa subsp. oleifera assessed as growth inhibition at 7.5 to 60 g.a.i/ha post-emergent application measured after 15 days by greenhouse crop selectivity assay; type: organism-based; conditions: in vivo, other, 360 h; procedure, shortened: as §1
Gossypium = experiment: Phytotoxicity against Gossypium (cotton) assessed as growth inhibition at 7.5 to 60 g.a.i/ha post-emergent application measured after 15 days by greenhouse crop selectivity assay; type: organism-based; conditions: in vivo, other, 360 h; procedure, shortened: as §1
Amaranthus [20] = experiment: Pre-emergence herbicidal activity against Amaranthus ascendens assessed as growth inhibition at 75 g.a.i./ha applied 24 hr after seeds were sown measured after 15 days; type: functional; conditions: read-out: GI; procedure, shortened: as §4
[21] = Phytotoxicity against Oryza sativa (rice) assessed as growth inhibition at 300 g.a.i/ha pre-emergent application measured after 15 days by greenhouse crop selectivity assay; type: organism-based, L.; conditions: in vivo, read-out: GI; procedure, shortened: as §3

SMILES	Activity (Oryza sativa)	inhibition of growth at 300 g/ha [1]	Activity (Arachis hypogaea)	inhibition of growth at 15 g/ha (Amaranthus spinosus)	inhibition of growth at 7.5 g/ha (Abutilon theophrasti)	inhibition of growth at 75 g/ha (Amaranthus [2])	inhibition at 360 h [3]	inhibition of growth at 75 g/ha (Setaria viridis)	inhibition of growth at 75 g/ha (Digitaria sanguinalis [4])	Activity (Glycine max [6])	inhibition of growth at 75 g/ha (Echinochloa crus-galli [7])	inhibition of growth at 37.5 g/ha (Echinochloa crus-galli [9])	inhibition of growth at 75 g/ha [10]	inhibition of growth at 7.5 g/ha (Digitaria sanguinalis [11])	inhibition of growth at 75 g/ha (Chenopodium album [12])	inhibition of growth at 15 g/ha (Chenopodium album [14])	growth inhibition (GI) (Glycine max [15])	inhibition of growth at 75 g/ha (Digitaria sanguinalis [16])	inhibition of growth at 15 g/ha (Digitaria sanguinalis [17])	Activity (Zea mays [18])	other results
COC(=O)C(C)N1C(=O)C(C)Oc2cc(F)c(N3C(=O)C4=C(CCCC4)C3=O)cc21 (stereo not drawn)	Toxic	> 10%	Toxic	100%	100%	> 80%	> 10%	> 80%	> 80%	Toxic	> 80%	50%	> 10%	0%	> 80%	100%	Not Active	> 80%	10%	Toxic	growth inhibition (GI) (Triticum aestivum): Not Active; inhibition at 360 h [5]: > 10%; growth inhibition (GI) (Glycine max [8]): Not Active; growth inhibition (GI) (Zea mays [13]): Not Active; Activity [19]: Toxic; Activity (Gossypium): Toxic; inhibition of growth at 75 g/ha (Amaranthus [20]): > 80%; inhibition at 360 h [21]: > 10%
CCOC(=O)C(C)N1C(=O)C(C)Oc2cc(F)c(N3C(=O)C4=C(CCCC4)C3=O)cc21 (stereo not drawn)	Toxic	> 10%	Toxic	95%	100%	> 80%	> 10%	> 80%	> 80%	Toxic	> 80%	50%	> 10%	0%	> 80%	100%	Not Active	> 80%	40%	Toxic	growth inhibition (GI) (Triticum aestivum): Not Active; inhibition at 360 h [5]: > 10%; growth inhibition (GI) (Glycine max [8]): Not Active; growth inhibition (GI) (Zea mays [13]): Not Active; Activity [19]: Toxic; Activity (Gossypium): Toxic; inhibition of growth at 75 g/ha (Amaranthus [20]): > 80%; inhibition at 360 h [21]: > 10%
C#CCN1C(=O)COc2cc(F)c(N3C(=O)C4=C(CCCC4)C3=O)cc21 [FLUMIOXAZIN]	Toxic	> 10%	Toxic	100%	100%	> 80%	> 10%	> 80%	> 80%	Toxic	> 80%	80%	> 10%	0%	> 80%	100%	Not Active	> 80%	50%	Toxic	inhibition at 360 h [5]: > 10%; Activity [19]: Toxic; Activity (Gossypium): Toxic; inhibition of growth at 75 g/ha (Amaranthus [20]): > 80%; inhibition at 360 h [21]: > 10%
CCOC(=O)C(CC)N1C(=O)C(C)Oc2cc(F)c(N3C(=O)C4=C(CCCC4)C3=O)cc21 (stereo not drawn)	Toxic	> 10%	Toxic	100%	100%	> 80%	> 10%	> 80%	> 80%	Toxic	> 80%	50%	> 10%	0%	> 80%	100%	Not Active	> 80%	0%	Toxic	growth inhibition (GI) (Triticum aestivum): Not Active; growth inhibition (GI) (Glycine max [8]): Not Active; growth inhibition (GI) (Zea mays [13]): Not Active; Activity [19]: Toxic; Activity (Gossypium): Toxic; inhibition of growth at 75 g/ha (Amaranthus [20]): > 80%; inhibition at 360 h [21]: > 10%
